Hits are enriched below; roughly 5.3% of the tested compounds scored in any of these assays.
NALP3 yeast inh: inhibitors of NALP3 inflammasome in yeast; 330,000 compounds, 0.39% hits; Yeast reconstituted NLRP3/ASC/caspase-1, beta-gal luminescence, 24 h; inhibition, % at 10 µM;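 active means inhibition of 50% or more; inactive means inhibition below 50%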;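 further: plate controls were induced DMSO wells for no effect and uninduced yeast grown without galactose for full effect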
Calb FLC: C. albicans growth modulation with fluconazole | C. albicans CaCi-2 + fluconazole, Alamar Blue growth, 48 h | growth inhibition, % (test concentration not listed) | 300,000 compounds, 0.57% hits;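 active means growth inhibition above about 58% in most replicates, limit read from the data, passing the limit was not always enough; inconclusive means exactly half the replicates above a set limit; inactive means most replicates below a set limit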;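 further: all wells also contain fluconazole at 8 µg/ml as a sub-toxic cotreatment; 0% = median of DMSO wells and 100% = median of geldanamycin control wells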
CSC inhib: cancer stem cell inhibition | cancer stem cell-like cells viability, luminescence | inhibition, % at 7.5 µM | 300,000 compounds, 1.1% hits; in the data active means inhibition above about 75%; inconclusive means no clear call, values can overlap the other calls; tested in HMLE shEcad cells
Beta cell apopt: beta cell apoptosis inhibition. 300,000 compounds, 0.8% hits. protection from apoptosis, % (concentration not given with the values). AID 435005. INS-1E cytokine-induced death, ATP luminescence, 48 h; percent of positive-control rescue, neutral wells zero;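 active means Every replicate reaches about 75%, or at least half do and their mean reaches it too, limit read from the data; inconclusive means At least half of replicates reach the limit but their mean does not; inactive means Under half of replicates reach the limit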;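 further: 0% = cytokine-treated negative control wells and 100% = positive control rescue; higher means more ATP so stronger rescue from cytokine killing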
T cruzi inh: T. cruzi replication inhibition; inhibition, % (concentration not given with the values); T. cruzi beta-gal in NIH3T3, luminescence, 90 h; AID 1885; 300,000 compounds, 1.4% hits;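 active means mean inhibition across valid replicates above about 55%, limit read from the data; inconclusive means mean below that limit but half or more replicates reach it; inactive means mean below it, under half of replicates reach it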;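 further: signal also drops with host cell toxicity which is not excluded here; 0% = plate median of DMSO wells and 100% = zero luminescence signal; higher percent means less beta-gal luminescence so fewer parasites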
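System – NIH/3T3 host cells with β-galactosidase reporter T. cruzi · Doses – single 50 nL compound addition per well in DMSO · Reagent – 5000 T. cruzi trypomastigotes/well · Medium – Low-serum DMEM with 2% FBS · Timing – ≥90 h infection period, 3 h prior cell attachment · Evaluation – parasite load inhibition, % · Technique – GalScreen luminescence, 60 min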
Mdm2-MdmX inh: human Mdm2/MdmX binding inhibition; SaOS-2 split-luciferase Mdm2/MdmX complementation, luminescence; inhibition, % at 8 µM; 330,000 compounds, 3% hits; AID 485346;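 active means inhibition of at least 50% at 8 µM in the primary screen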
Target sequence (O15151 whole entry, looked up): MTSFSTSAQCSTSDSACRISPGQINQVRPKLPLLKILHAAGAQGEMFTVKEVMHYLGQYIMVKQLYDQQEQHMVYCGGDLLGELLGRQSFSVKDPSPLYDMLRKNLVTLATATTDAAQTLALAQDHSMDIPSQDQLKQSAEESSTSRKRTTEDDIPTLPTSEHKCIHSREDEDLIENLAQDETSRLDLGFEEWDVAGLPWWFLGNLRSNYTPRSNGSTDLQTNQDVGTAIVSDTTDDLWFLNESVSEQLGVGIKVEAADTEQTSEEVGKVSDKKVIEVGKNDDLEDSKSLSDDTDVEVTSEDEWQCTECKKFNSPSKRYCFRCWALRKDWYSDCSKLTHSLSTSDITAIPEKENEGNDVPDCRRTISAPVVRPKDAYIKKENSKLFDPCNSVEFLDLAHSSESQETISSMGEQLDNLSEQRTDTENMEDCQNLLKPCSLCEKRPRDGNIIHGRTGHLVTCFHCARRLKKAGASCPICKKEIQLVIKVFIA
Target sequence (Q00987 whole entry, looked up): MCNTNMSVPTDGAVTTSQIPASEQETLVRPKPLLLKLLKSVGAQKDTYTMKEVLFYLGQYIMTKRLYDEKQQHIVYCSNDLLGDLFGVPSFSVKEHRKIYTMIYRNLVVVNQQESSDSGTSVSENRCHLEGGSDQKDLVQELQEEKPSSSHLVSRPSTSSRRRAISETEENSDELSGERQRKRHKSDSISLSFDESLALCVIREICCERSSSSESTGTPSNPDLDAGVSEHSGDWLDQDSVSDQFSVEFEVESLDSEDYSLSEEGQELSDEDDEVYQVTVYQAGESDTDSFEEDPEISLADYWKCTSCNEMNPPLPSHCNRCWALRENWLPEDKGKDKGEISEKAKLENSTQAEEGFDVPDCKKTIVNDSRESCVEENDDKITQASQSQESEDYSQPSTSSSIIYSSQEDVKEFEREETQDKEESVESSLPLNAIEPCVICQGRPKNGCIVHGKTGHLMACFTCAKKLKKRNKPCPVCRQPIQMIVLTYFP
Mdm2-MdmX conf: human Mdm2/MdmX binding inhibition, confirmed | AID 489028 | 10,000 compounds, 55% hits | inhibition, % at 8 µM | shares compounds with Mdm2-MdmX inh | luminescent assay; in the data active means inhibition above about 40%
Full FLuc ctr: full-length luciferase inhibition in Mdm2/MdmX counter-screen; AID 504607; shares compounds with Mdm2-MdmX inh; 6,200 compounds, 77% hits; inhibition, % at 8 µM; SaOS-2 full-length luciferase counterscreen, luminescence;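 active means mean inhibition at 8 µM reaching about 37%, which flags the compound as non-specific, limit read from the data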;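 further: p53-null SaOS-2 cells with luciferase driven by a doxycycline-inducible promoter; compound on cells about two nights before reading with doxycycline added after day one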
An asterisk follows results filed as active; ? = inconclusive; nt = no result shown.

SMILES	NALP3 yeast inh	Calb FLC	CSC inhib	Beta cell apopt	T cruzi inh	Mdm2-MdmX inh	Mdm2-MdmX conf	Full FLuc ctr
COc1cccc(N2CCN(Cc3nc4ccccc4c(=O)[nH]3)CC2)c1	27.6	-13.7	-12.7	nt	7.9	5.3	nt	nt
C[C@@]12C(=O)OC(=O)[C@]1(C)C1CCC2O1	10.0	nt	109.2*	78.9*	nt	98.5*	93.2*	51.8*
CCOc1ccc(S(=O)(=O)N2CCN(C(=O)c3cc([N+](=O)[O-])ccc3N3CCOCC3)CC2)cc1	0.5	nt	nt	-7.3	nt	60.3*	28.2	nt
N#CC1=C(N)SC2(CCCCC2)SC1c1ccccc1 (centres undefined)	11.8	-1.0	-11.9	1.3	-17.5	-1.1	nt	nt
O=C(N/N=C/c1cccn1-c1ccc(O)cc1)c1cccc2ccccc12	12.0	22.7	10.8	-8.9	-4.3	64.1*	1.2	nt
Cc1c(CCO)c(=O)n(C)n1C(=O)c1ccc(Cl)cc1	-3.2	?	3.5	-1.6	2.4	1.1	nt	nt
COCOc1ccc(-c2cc(=O)c3c(OCOC)cc(OCOC)cc3o2)cc1	19.8	-8.1	-5.7	4.7	20.0	14.0	nt	nt
O=C(CCS(=O)(=O)c1ccccc1)NC1CCCCC1	4.8	-7.1	-1.1	-0.7	3.4	7.8	nt	nt
CCCCn1c(N)c(N(CCC(C)C)C(=O)COC(=O)c2ccc([N+](=O)[O-])s2)c(=O)[nH]c1=O	6.2	nt	6.9	-3.1	nt	23.6	nt	nt
NC(=O)[C@@H]1CC2(CC(c3cccc(NC(=O)CC(c4ccccc4)c4ccccc4)c3)=NO2)CN1C(=O)COc1ccc(Cl)cc1 (some centres undefined)	-7.6	20.0	12.2	0.1	48.9	73.3*	42.3*	80.2*
O=C(/C=C/c1ccc(OCCCF)cc1)Nc1ccnc(-c2ccncc2)n1	25.6	-1.3	nt	-12.2	47.4	62.2*	24.2	nt
COc1cc(C(=O)Nc2cccc(S(=O)(=O)NCc3ccco3)c2)cc(OC)c1OC	10.6	nt	nt	0.9	nt	69.0*	39.6	97.7*
CCCN(CCC)CCCNC(=O)c1cc2c(=O)n(CC)c3ccccc3c2s1	12.4	-1.9	4.5	5.2	9.9	71.0*	57.6*	58.9*
CCCOc1ccc(N2CC(C(=O)NCCc3ccc(OC)c(OC)c3)CC2=O)cc1 (centres undefined)	14.3	-10.2	-0.1	0.3	-19.3	-1.5	nt	nt
Cc1[nH]c2ccccc2c1/C=N/NC(=O)CCC(=O)NCc1ccccc1	0.3	2.8	4.1	-2.4	-3.4	-14.4	nt	nt
CCOc1cccc(N2C(=O)CC(NNC(=O)c3ccc(Br)o3)C2=O)c1 (centres undefined)	10.1	11.8	-4.4	-2.4	-9.0	-27.5	nt	nt
CC(=O)c1cccc(NC(=O)CSc2nc(=O)n(CCCN3CCOCC3)c3c2CCC3)c1	2.5	7.3	-13.1	nt	-2.1	1.2	nt	nt
CN(C)S(=O)(=O)Oc1ccsc1C(=O)Nc1ccc(Cl)cc1	26.4	18.2	-7.8	-1.0	1.1	34.6	nt	nt
COc1ccc(-c2nc3ncccn3c2Nc2ccccc2)cc1	-3.8	-2.0	-1.4	-2.0	14.4	-29.1	nt	nt
CCCCN(c1ccccc1)c1ncnc(N)c1[N+](=O)[O-]	22.4	-27.6	-25.8	-10.5	9.7	54.6*	83.2*	51.7*
O=C(c1ccc(Br)o1)N1CCN(c2ccc3nnc(-c4ccccc4)n3n2)CC1	21.4	8.4	2.2	2.0	34.4	57.9*	-4.4	nt
O=[N+]([O-])c1ccc(S(=O)(=O)NCC(c2cccnc2)N2CCc3ccccc3C2)cc1 (centres undefined)	0.2	6.5	-1.6	nt	35.0	6.7	nt	nt
Cc1c(C(=O)O)[nH]c2c1C(=O)CC(c1ccc(C(C)(C)C)cc1)C2 (centres undefined)	15.6	0.8	-14.4	-4.9	?	-8.8	nt	nt
CCN(CC)C(=O)c1sc(NC(=O)C(Sc2ccccc2)c2ccccc2)c(C(=O)OC(C)C)c1C (centres undefined)	15.2	-6.1	17.5	3.2	32.1	57.5*	0.8	nt
COc1ccc(/C=C/C(O)=C2/C(=O)NC3(C)CC2c2ccccc2O3)c(OC)c1OC (centres undefined)	6.3	-7.4	26.4	-5.0	36.2	11.2	nt	nt
SMILES	NALP3 yeast inh	Calb FLC	CSC inhib	Beta cell apopt	T cruzi inh	Mdm2-MdmX inh	Mdm2-MdmX conf	Full FLuc ctr
CCOC(=O)c1ccc(Nc2sc(C(=O)c3cccc([N+](=O)[O-])c3)c(N)c2C#N)cc1	14.5	8.6	60.0	33.5	0.2	75.0*	74.2*	44.4*
CCCCCn1c(CN2CCN(CCO)CC2)nc2c1c(=O)n(C)c(=O)n2C	2.9	-1.6	-6.8	-5.3	-1.9	-24.9	nt	nt
O=C(Cc1sc(-c2ccccc2Cl)nc1-c1ccccc1)Nc1ccc(F)cc1	-2.4	0.9	-3.0	1.3	4.4	64.0*	23.9	nt
COc1ccc(/C=C/C(=O)c2ccc3ccccc3c2O)cc1CN1CCOCC1	46.1	11.7	14.0	0.7	17.3	29.1	nt	nt
O=C(NCc1ccccc1)C12CC3CC(CC(Cl)(C3)C1)C2	24.3	-1.6	5.4	-1.6	-3.7	14.5	nt	nt
CN(C)c1nc(-c2ccccn2)nnc1-c1ccccc1	11.5	-2.2	-9.5	5.1	50.1	75.7*	3.5	nt
O=S(=O)(NCC(c1cccnc1)N1CCN(c2ccc(F)cc2)CC1)c1ccc(F)cc1 (centres undefined)	15.9	0.1	8.7	-1.0	40.5	-0.4	nt	nt
O=c1[nH]c(CSc2ncnc3sc(-c4ccccc4)cc23)nc2ccccc12	2.6	-9.1	23.0	27.6	23.7	87.2*	-11.9	nt
CCCCc1ccc(NC(=O)CSc2nc(=O)n(CCN(C)C)c3c2CCC3)cc1	17.8	5.3	-8.6	nt	37.4	36.5	nt	nt
CCN1CCN(c2ccc(S(=O)(=O)N3CCCCC3)cc2NC(=O)/C=C/c2ccc(F)cc2)CC1	16.8	-0.4	-3.1	1.7	47.3	53.4*	45.0*	86.8*
COc1ccc(C)cc1Nc1c2c(nc3ccccc13)CCC2	15.3	-3.3	64.2	20.9	43.6	59.2*	59.0*	87.2*
Cc1ccccc1NC(=O)c1cnn(-c2ccccc2)c1C	44.0	-0.7	8.8	5.8	12.5	-33.4	nt	nt
Cc1ccc(/C(N)=N/OC(=O)c2ccc(F)cc2)cc1	21.3	-12.0	-5.4	-5.6	1.7	58.8*	16.1	nt
Cc1oc(-c2ccc(Cl)cc2)nc1CN1CCC(C(=O)NCc2cccnc2)CC1	7.5	-30.4	-10.9	-0.6	-12.5	11.3	nt	nt
Cc1cnc(C(=O)NNC(=O)c2ccc(Br)cc2)cn1	10.7	nt	12.1	13.5	12.3	60.8*	34.8	69.3*
Nc1nc2n(n1)C(=O)CC(c1ccccc1)N2 (centres undefined)	13.5	3.7	-16.7	-4.3	7.5	9.7	nt	nt

Assay outcomes: PubChem, several laboratories
